According to ChEMBL document CHEMBL1158062, “Cyclopentenones, scaffolds for organic syntheses produced by the endophytic fungus mitosporic dothideomycete sp. LRUB20” (J Nat Prod, 2006):
Values after ≈ are worked out from the molar mass of the structure shown. Active and inactive are the calls of the source. No cut-off for these calls is given here.

Experiments:
NCI-H187 [1] = assay: Cytotoxicity against human NCI-H187 cells at 50 ug/ml by SRB assay; type: functional, cell-based
BC [2] = assay: Cytotoxicity against BC cells at 50 ug/ml by SRB assay; type: functional, cell-based
Vero [3] = assay: Cytotoxicity against african green monkey Vero cells at 50 ug/ml by SRB assay; type: cell-based; settings: chlorocebus sabaeus
KB [4] = assay: Cytotoxicity against human KB cells at 50 ug/ml by SRB assay; type: functional, cell-based
[5] = test system: Mycobacterium tuberculosis; assay: Antimycobacterial activity against Mycobacterium tuberculosis H37Ra by microplate alamar blue assay; type: functional
In short: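 M. tuberculosis H37Ra grown in Middlebrook 7H9 broth and tested in a microplate Alamar Blue assay, with MIC as the read-out. Isoniazid and kanamycin sulfate were run as standard drugs.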

BC [6] = assay: Cytotoxicity against BC cells by SRB assay; type: functional, cell-based
In short: (§1)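 Colorimetric cytotoxicity read-out following the Skehan method, run on Vero, KB, NCI-H187 and BC cell lines, with ellipticine included as the reference compound; result reported as IC50.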

NCI-H187 [7] = assay: Cytotoxicity against human NCI-H187 cells by SRB assay; type: functional, cell-based; in short: as §1
Vero [8] = assay: Cytotoxicity against african green monkey Vero cells by SRB assay; type: cell-based; settings: chlorocebus sabaeus; in short: as §1
KB [9] = assay: Cytotoxicity against human KB cells by SRB assay; type: functional, cell-based; in short: as §1

Compound	Activity (NCI-H187 [1])	Activity (BC [2])	Activity (Vero [3])	Activity (KB [4])	MIC [5]	Activity (BC [6])	Activity (NCI-H187 [7])	IC50 (Vero [8])	Activity (KB [9])
CC1=C(CO)/C(=N/Nc2ccc([N+](=O)[O-])cc2[N+](=O)[O-])CC1	inactive	inactive	Not Active	inactive					
CC1=C(CO)C(=O)CC1	inactive	inactive	Not Active	inactive	200 µg/mL (≈ 1590 µM)				
COC(=O)c1cc(O)cc(OC)c1Oc1cc(C)cc(O)c1C(=O)O [ASTERRIC ACID]	inactive	inactive	Not Active	inactive	200 µg/mL (≈ 574 µM)				
C[C@@H]1CC/C(=N\Nc2ccc([N+](=O)[O-])cc2[N+](=O)[O-])[C@@H]1CO					200 µg/mL (≈ 649 µM)	inactive	inactive	21.7 µg/mL (≈ 70.4 µM)	inactive
